5 compounds from ChEMBL document CHEMBL2021883, “Amino acid, dipeptide and pseudodipeptide conjugates of ring-substituted 8-aminoquinolines: synthesis and evaluation of anti-infective, β-haematin inhibition and cytotoxic activities” (Eur J Med Chem, 2012) can be followed below.

A short description of series [1]: Selectivity index, ratio of IC50 for african green monkey Vero cells to IC50 for chloroquine-sensitive Plasmodium falciparum D6. Conditions: Vero cells versus Plasmodium falciparum D6, read-out: Ratio IC50. It counts as toxicity, cell-based.
Series [2] deals with Staphylococcus aureus. Description: Antimicrobial activity against Staphylococcus aureus ATCC 29213 by CLSI method. It counts as functional, organism-based.
Series [3] in a line: Inhibition of beta-hematin formation. It counts as functional.
Another series has as its system Vero. Description: Cytotoxicity against african green monkey Vero cells upto 23.8 […] by neutral dye assay. The series is classed as cell-based, Chlorocebus sabaeus. The procedure, abridged: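 Vero monkey kidney cells were exposed to compound up to a highest concentration of 23.8, with viability read by neutral red uptake.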
In another series the test system is Escherichia coli. Description: Antimicrobial activity against Escherichia coli ATCC 35218 by CLSI method. It counts as functional, organism-based.
Series [4] has as its system Staphylococcus aureus. Description: Antimicrobial activity against methicillin-resistant Staphylococcus aureus ATCC 43300 by CLSI method. It counts as functional, organism-based.
Series [5] deals with Mycobacterium intracellulare. Description: Antimicrobial activity against Mycobacterium intracellulare ATCC 23068 by Franzblau method. It counts as functional, organism-based.
For a further series, the system named is Aspergillus fumigatus. Description: Antifungal activity against Aspergillus fumigatus. The series is classed as functional, organism-based. The procedure, abridged:
(§1)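 Yeasts and A. fumigatus were tested by broth microdilution following the NCCLS antifungal standards. The highest test concentration was 20.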

The next series concerns Pseudomonas aeruginosa. Description: Antimicrobial activity against Pseudomonas aeruginosa ATCC 27853 by CLSI method. The series is classed as functional, organism-based. The method, boiled down: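 Antibacterial testing used CLSI/NCCLS broth dilution for aerobically growing bacteria, with 20 as the highest test concentration.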
The next series concerns Cryptococcus neoformans. Description: Antifungal activity against Cryptococcus neoformans. It counts as functional, organism-based. The method, boiled down:
as §1

For the next series, the system named is Leishmania donovani. Description: Antileishmanial activity against Leishmania donovani promastigote by Alamar Blue assay. The series is classed as functional, organism-based. For orientation: Alamar Blue is a resazurin reagent that responds to reducing activity.
For series [6], the system named is Plasmodium falciparum. Description: Antimalarial activity against chloroquine-resistant Plasmodium falciparum W2 assessed as plasmodial LDH activity. It counts as functional, organism-based.
Series [7] deals with Plasmodium falciparum. Description: Antimalarial activity against chloroquine-sensitive Plasmodium falciparum D6 assessed as plasmodial LDH activity. The series is classed as functional, organism-based.
For series [8], the system named is Candida albicans. Description: Antifungal activity against Candida albicans. It counts as functional, organism-based. The procedure, abridged: as §1
The nature of series [9]: Selectivity index, ratio of IC50 for african green monkey Vero cells to IC50 for chloroquine-resistant Plasmodium falciparum W2. It counts as toxicity, cell-based. Conditions: Vero cells versus Plasmodium falciparum W2, read-out: Ratio IC50.
The subject of series [10] is Candida albicans. Description: Fungicidal activity against Candida albicans at 20 ug/ml. It counts as functional, organism-based. The procedure, abridged:
(§2)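 Broth dilution antifungal testing followed the NCCLS reference method for yeasts, with 20 as the highest test concentration. MIC was the lowest concentration with no detectable growth. MFC was the lowest concentration killing the organism.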

Another series relates to Plasmodium berghei. Description: Antimalarial activity against Plasmodium berghei blood-schizont in mouse malaria model assessed as elimination of parasitemia at 100 mg/kg, po for 4 days for 4 days measured after 7 days. The series is classed as functional, organism-based. Further details: dose 100 mg/kg. The procedure, abridged: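 P. berghei-infected mice, 6 per group, received compound orally once daily for 4 days at 10, 25, 50 or 100 mg/kg/day. "Active" meant all treated animals were parasitaemia-negative up to D+7. "Curative" meant complete parasite elimination with survival to D+60. Outcomes were recorded as cured/total.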

For series [11], the system named is Candida albicans. Description: Antifungal activity against Candida albicans at 20 ug/ml. The series is classed as functional, organism-based. The method, boiled down:
as §2

Another series has as its system Nakaseomyces glabratus. Description: Antifungal activity against Candida glabrata. It counts as functional, organism-based. The method, boiled down: as §1
Where [12] appears, read: Leishmania donovani, read-out: IC50.
Setting [13] is: Plasmodium falciparum, W2, read-out: IC50.
The mark [14] stands for this setting: Plasmodium falciparum, D6, read-out: IC50.

Converted amounts (≈) assume the structure as drawn. The source made the active and inactive calls.

Broadly, the IC50 is the midpoint of a concentration-inhibition curve. The MFC is the smallest concentration meeting the test's criterion for killing the fungus. The term MIC denotes the least concentration at which growth counts as inhibited. What is called IC90 is the concentration needed for an effect of 90%. Consider `COc1cc(NC(C)CCCNC(=O)C[C@H](NC(=O)[C@@H](N)CCCN)C(=O)O)c2nc(C(C)(C)C)ccc2c1` (some centres not stated), for which the selectivity ratio in series [1] is greater than 8.8; in [9], greater than 7.9. Besides, the result (in the series on Staphylococcus aureus [2]; with Escherichia coli; in the series on Staphylococcus aureus [4]; in series [5]; in the series on Aspergillus fumigatus; with Pseudomonas aeruginosa) was inactive. The IC50 in series [3] was 40 µM; in the series on Vero, “Non-toxic”; in the series on Cryptococcus neoformans it was 4 µg/mL (≈ 7.34 µM); in the series with Leishmania donovani (setting [12]), 20 µg/mL (≈ 36.7 µM); in the series with Plasmodium falciparum [6] (setting [13]), 3 µg/mL (≈ 5.51 µM); in the series on Plasmodium falciparum [7] (setting [14]) it was 2.7 µg/mL (≈ 4.96 µM). Also, half-maximal inhibition in the series with Candida albicans [8] (IC50) was put at 15 µg/mL (≈ 27.5 µM). For the same compound, the MFC in the series with Cryptococcus neoformans and with Candida albicans [8] was 20 µg/mL (≈ 36.7 µM) in each case. In addition, the MIC with Cryptococcus neoformans and with Candida albicans [8] was 20 µg/mL (≈ 36.7 µM) each time. Also, the IC90 in the series with Leishmania donovani (Leishmania donovani) was 36 µg/mL (≈ 66.1 µM).
For `COc1cc(NC(C)CCCNC(=O)[C@H](CCCN)NC(=O)[C@@H](N)CCCN)c2ncccc2c1` (some centres not stated), the result (in the series on Staphylococcus aureus [2]; with Candida albicans [10]; with Escherichia coli; with Staphylococcus aureus [4]; in [5]; in the series with Aspergillus fumigatus) was inactive. In addition, the outcome with Pseudomonas aeruginosa and in the series on Candida albicans [11] was inactive. In addition, the IC50 was greater than 1000 µM in series [3]; “Non-toxic” in the series on Vero; 5.5 µg/mL (≈ 11.3 µM) in the series on Cryptococcus neoformans; 4 µg/mL (≈ 8.2 µM) in the series on Leishmania donovani (setting [12]); “Not Active” in the series with Plasmodium falciparum [6]; “Not Active” in the series on Plasmodium falciparum [7]. The compound further returned an MFC against Cryptococcus neoformans of 20 µg/mL (≈ 41 µM). This compound had a minimum inhibitory concentration (MIC) in the series on Cryptococcus neoformans of 10 µg/mL (≈ 20.5 µM). For the same compound, in the series with Plasmodium berghei, the outcome was Active. The compound also yielded an IC90 with Leishmania donovani (Leishmania donovani) of 20 µg/mL (≈ 41 µM).
As for `COc1cc(NC(C)CCCNC(=O)C[C@@H](NC(=O)[C@H](N)CCCNC(=N)N)C(=O)O)c2nc(C(C)(C)C)ccc2c1` (some centres not stated), the selectivity ratio in series [1] is greater than 13.2; in [9] it was greater than 9.1. The result (in the series with Staphylococcus aureus [2]; with Escherichia coli; in the series with Staphylococcus aureus [4]; in series [5]; in the series on Pseudomonas aeruginosa) was inactive. In addition, the IC50 in series [3] was 127 µM; in the series on Vero it was “Non-toxic”; in the series with Leishmania donovani it was “Not Active”; with Plasmodium falciparum [6] (setting [13]) it was 2.6 µg/mL (≈ 4.43 µM); in the series with Plasmodium falciparum [7] (setting [14]) it was 1.8 µg/mL (≈ 3.07 µM). Further, the outcome in the series with Plasmodium berghei was Active. Moreover, the IC90 entry in the series with Leishmania donovani was “inactive”.
In the case of `C[C@@H]1[C@H](O)[C@@H](C)/C=C/C=C/C=C/C=C/C=C/C=C/C=C/[C@H](O[C@@H]2O[C@H](C)[C@@H](O)[C@H](N)[C@@H]2O)C[C@@H]2O[C@](O)(C[C@@H](O)C[C@@H](O)[C@H](O)CC[C@@H](O)C[C@@H](O)CC(=O)O[C@H]1C)C[C@H](O)[C@H]2C(=O)O` [AMPHOTERICIN B], the figures for the MFC in the series with Cryptococcus neoformans and in the series with Nakaseomyces glabratus were 1.5 µg/mL (≈ 1.62 µM) and 0.625 µg/mL (≈ 0.676 µM), respectively. In addition, the IC90 in the series with Leishmania donovani (Leishmania donovani) worked out at 0.35 µg/mL (≈ 0.379 µM). Also, the figures for the MIC in the series on Nakaseomyces glabratus and against Candida albicans [8] were 0.31 µg/mL (≈ 0.335 µM) and 0.63 µg/mL (≈ 0.682 µM), respectively.
As to `COc1cc(NC(C)CCCNC(=O)[C@H](CCCCN)NC(=O)[C@@H](N)CCCCN)c2nc(C(C)(C)C)ccc2c1` (some centres not stated), the figures for the selectivity ratio in [1] and in [9] were greater than 37.7 and greater than 59.5, respectively. Also, the result (in the series on Staphylococcus aureus [2]; in the series on Candida albicans [10]; with Escherichia coli; in the series with Staphylococcus aureus [4]; in series [5]; in the series on Aspergillus fumigatus) was inactive. For the same compound, the result in the series with Pseudomonas aeruginosa and in the series on Candida albicans [11] was inactive. Also, the IC50 in series [3] was 73 µM; with Vero, “Non-toxic”; with Cryptococcus neoformans, 3.5 µg/mL (≈ 6.12 µM); with Leishmania donovani (setting [12]), 19 µg/mL (≈ 33.2 µM); in the series on Plasmodium falciparum [6] (setting [13]), 0.4 µg/mL (≈ 0.7 µM); with Plasmodium falciparum [7] (setting [14]), 0.63 µg/mL (≈ 1.1 µM). In the series on Cryptococcus neoformans, the MFC worked out at 5 µg/mL (≈ 8.74 µM). The compound also had an MIC with Cryptococcus neoformans of 5 µg/mL (≈ 8.74 µM). In the series with Plasmodium berghei, the result was Active. In the series with Leishmania donovani (Leishmania donovani), the IC90 amounted to 39 µg/mL (≈ 68.2 µM).
